FXIIa inh – inhibitors of human coagulation factor XIIa | P00748 | purified FXIIa, Boc-QGR-AMC fluorogenic substrate, 2 h | inhibition, % at 5 µM | hit rate 0.3% among 220,000 | AID 800; in the data active means inhibition above about 40%;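 further: 0% = enzyme with no compound and 100% = blank without enzyme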
AHR act – activators of human aryl hydrocarbon receptor; AHR-responsive luciferase reporter cells, luminescence; activation, % at 5 µM; hit rate 2.5% among 320,000; in the data active means activation above about 47%;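 further: 0% = vehicle wells and 100% = reference agonist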
thrombin 1536 – thrombin (human) inhibition; alpha-thrombin, Boc-VPR-AMC fluorogenic substrate cleavage; hit rate 0.26% among 220,000; inhibition, % at 5 µM; P00734;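 active means inhibition at or above 40%; inactive means inhibition below 40%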;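 further: 0% = enzyme with no compound and 100% = wells without enzyme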
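Material: human alpha-thrombin protein; Also added: Boc-VPR-AMC substrate, 15 µM final; Timing: enzyme reaction carried out at room temperature; Signal: fluorescence, ex 355 nm, em 460 nm; Measure: % inhibition of thrombin; Controls: enzyme without compound as high, wells lacking enzyme as low.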
STAT3 activator – activators of IL-6 induced STAT3 signaling; U3A cells, IL-6 STAT3-luciferase reporter, luminescence; 100% = signal with IL-6 EC80 alone; activation (% of control), % at 5.6 µM; hit rate 0.91% among 190,000;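 active means activation above the screen-wide mean of compound activation plus 3 SD, cut at about 130% in these data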;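 further: 0% = background luminescence of wells with medium and substrate only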
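Test system: Human STAT1-deficient U3A cells with stable STAT3-luciferase reporter | Also added: Interleukin-6, 33 ng/mL | Timing: Compound pre-incubation 1 h before IL-6, then 6 h stimulation at 37 °C | Technique: Luciferase reporter luminescence | Read-out: Percent of IL-6-only median luminescence | Benchmarks: IL-6-only wells as 100% reference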
KLK5 inh – blocks human kallikrein 5 protease activity. inhibition, % at 5 µM. Q9Y337. hit rate 0.59% among 210,000. recombinant hK5, fluorogenic AMC substrate cleavage;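 active means inhibition of 40% or more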;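 further: 0% = enzyme controls without compound and 100% = no-enzyme blanks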
Target sequence (Q9Y337 67-293 limits assumed): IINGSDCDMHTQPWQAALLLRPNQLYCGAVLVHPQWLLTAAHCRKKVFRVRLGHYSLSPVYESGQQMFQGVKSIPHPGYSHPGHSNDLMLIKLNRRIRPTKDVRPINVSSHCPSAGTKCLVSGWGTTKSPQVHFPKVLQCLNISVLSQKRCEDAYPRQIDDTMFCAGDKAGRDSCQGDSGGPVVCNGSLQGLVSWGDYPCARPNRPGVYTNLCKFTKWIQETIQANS
FXIa inh 1536 – factor XIa (human) inhibition; purified FXIa, Boc-Glu-Ala-Arg-AMC fluorogenic substrate; hit rate 0.14% among 220,000; inhibition, % at 5 µM;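 active means inhibition of at least 40%; inactive means inhibition below 40%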;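 further: fluorescence of freed AMC excited at 355 nm; 0% = enzyme without compound and 100% = no enzyme blank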
Active calls of the source: *; nt = not tested or not shown. Most compounds without a hit are left out; they make up all but 3.5% or so of the library.

SMILES	FXIIa inh	AHR act	thrombin 1536	STAT3 activator	KLK5 inh	FXIa inh 1536
O=C(N/N=C/c1sc(N2CCCCC2)nc1-c1cccs1)C1CC1	4	68*	-25	97	-5	-7
Cc1cc(Nc2ccc(C)c(C)c2)n2nc(C)nc2n1	42*	14	-1	94	-1	31
C[C@H]1CN([C@@H](C)CO)C(=O)c2cccc(NC(=O)C3CC3)c2O[C@H]1CN(C)S(=O)(=O)c1ccccc1	nt	-2	nt	nt	nt	nt
CCn1c(SCC(=O)Nc2nc(C)c(C)s2)nc2cccnc21	13	52*	3	99	12	5
Cn1c(Cl)c(C(=O)Nc2ccccc2)c2ccccc21	-6	41	2	158*	24	-1
COc1cc2cc(-c3ccc(O)cc3O)nc(C)c2cc1OC	nt	48*	nt	nt	nt	nt
O=C(O)c1cc([N+](=O)[O-])c(NCCC2=CCCCC2)c([N+](=O)[O-])c1	6	3	14	108	8	2
CCCc1nc2ccccc2c(=O)n1/N=C/c1c(C)[nH]n(-c2ccc(C)cc2)c1=O	3	59*	1	117	-9	4
CC(Oc1ccccc1Cl)C(=O)N(Cc1cccs1)C1CCS(=O)(=O)C1 (stereo unspecified)	nt	1	nt	nt	nt	nt
COc1ccccc1N(CN1C(=O)c2ccccc2C1=O)C(=O)c1cccnc1	-6	4	-10	102	-6	-13
CN(C)C(CNC(=O)c1cc(Br)ccc1Cl)c1ccco1 (stereo unspecified)	nt	0	nt	nt	nt	nt
COc1ccc(Nc2nc(Nc3ccc(OC)cc3OC)nc(N3CCN(C)CC3)n2)c(OC)c1	8	-1	1	93	-10	6
Cc1cccc(N2CCN(C(=O)CCC(=O)N3CCOc4ccc(Cl)cc43)CC2C)c1 (stereo unspecified)	nt	2	nt	nt	nt	nt
O=C1COc2ccccc2N1Cc1ccc(Cl)cc1	nt	2	nt	nt	nt	nt
CC(C)(O)C#Cc1ccc(CN2CCC(n3nccc3NC(=O)C3CC3)CC2)cc1	nt	-1	nt	nt	nt	nt
Cc1cnc(NC(=O)c2sc(Nc3ccccc3)nc2N)o1	5	55*	-2	nt	3	2
O=C(COc1cccc(F)c1)Nc1nc(-c2cccnc2)cs1	nt	54*	nt	nt	nt	nt
COc1cccc(NC(=O)c2oc3ccccc3c2NC(=O)c2ccc3c(c2)OCO3)c1	14	-6	1	95	-4	4
Cc1ccc(NC(C)C(=O)N/N=C/c2c[nH]c3ccccc23)cc1 (stereo unspecified)	19	31	-1	114	-5	14
On1onc2c3cc(-c4ccccc4)nc3ccc21	7	9	2	100	11	4
O=c1[nH]c2cc3c(cc2cc1CN(CCCO)Cc1nnnn1Cc1ccc(F)cc1)OCO3	7	54*	-5	101	-27	-3
CCCn1cc(S(=O)(=O)c2ccccc2)c(=O)c2cc(F)c(N3CCN(C)CC3)cc21	nt	2	nt	nt	nt	nt
Cc1ccc2[nH]cc(CCNC(=O)c3ccco3)c2c1	nt	97*	nt	nt	nt	nt
COc1ccc(N2CCN(C(=O)c3c(-c4c(F)cccc4Cl)noc3C)CC2)cc1	nt	-2	nt	nt	nt	nt
O=C(Oc1ccc(Cl)cc1N1C(=O)CCC1=O)c1ccco1	32	1	6	90	0	6
SMILES	FXIIa inh	AHR act	thrombin 1536	STAT3 activator	KLK5 inh	FXIa inh 1536
Cc1ccc2[nH]c3c(=O)n(N)c(C)nc3c2c1	10	48*	-8	101	2	2
O=c1c(-c2ccco2)[n+]([O-])c2ccccc2n1OCc1c(F)cccc1F	11	49*	-1	nt	3	6
CC(C)N=Cc1c(O)[nH]c2ccccc12	46*	5	4	81	-15	14
COc1ccc(CCNC(=O)CCN2C(=O)COc3ccccc32)cc1OC	-3	85*	-8	102	2	-1
CCCCn1c(SCC(=O)c2ccc(OCC)cc2)nc2cc(S(N)(=O)=O)ccc21	0	48*	-3	105	-5	-1
CCCCCC(=O)Nc1nc(C)c(-c2csc(Nc3cc(Cl)ccc3OC)n2)s1	1	50*	2	97	-6	3
Cc1ccc(CNC(=O)C2c3ccccc3C(=O)N3CCc4ccccc4C23)o1 (stereo unspecified)	15	115*	1	104	7	-1
Cc1ccc(NC2CCCN(C(=O)c3cccnc3)C2)cc1C (stereo unspecified)	nt	48*	nt	nt	nt	nt
O=C(NC1CCC(O)CC1)c1ccc(Br)o1 (stereo unspecified)	nt	0	nt	nt	nt	nt
COc1ccc(CCNc2nc(-c3cccnc3)cs2)cc1OC	9	2	3	83	3	4
O=c1cnnc(Nc2ccc(F)cc2)[nH]1	2	9	-2	99	-11	-5
Cc1n[nH]c(C)c1CCC(=O)N/N=C/c1c(C)[nH]c2ccccc12	12	29	2	nt	3	2
Cc1ccc(F)c(N=Cc2c(O)c3ccccc3oc2=O)c1	nt	2	nt	nt	nt	nt
C=CCSc1nncn1/N=C/c1ccc(OC)cc1	7	58*	4	125	4	2
O=C(N/N=C\c1cn[nH]c1-c1ccccc1)c1ccc([N+](=O)[O-])cc1	16	17	4	95	-8	3
COc1ccc2c(C)cc(SCC(=O)NC3CCCC3)nc2c1	nt	17	nt	nt	nt	nt
C[C@H]1CN(S(=O)(=O)c2c(F)cccc2F)CCN1S(=O)(=O)c1ccc2c(c1)OCCO2	nt	-1	nt	nt	nt	nt
Cc1ccc(C(=O)Nc2ccc3ccccc3n2)cc1	nt	5	nt	nt	nt	nt
O=C(Nc1nnc(-c2ccc(F)cc2)s1)c1ccco1	nt	-2	nt	nt	nt	nt
COc1ccc(OCC(=O)NC(=S)Nc2ccc3c4c(cccc24)CC3)cc1	12	5	0	102	-4	7
COc1ccccc1/C=N\Nc1ccccc1[N+](=O)[O-]	7	79*	-6	nt	2	1
O=C1N=c2ccc(Br)cc2=C1c1sc(=O)[nH]c1O	nt	64*	nt	nt	nt	nt
Cc1ccc(NCC(=O)N/N=C/c2cccc(Br)c2)cc1	7	70*	-1	94	nt	3
COc1cc(OC)cc(-c2c(-c3cccs3)c3cc(-c4ccn[nH]4)ccc3n2C)c1	nt	64*	nt	nt	nt	nt
Cc1[nH]nc(Nc2ccc(O)cc2)c1[N+](=O)[O-]	8	-4	1	88	3	5
O=C1NC(Cc2ccccc2)c2nc3cc(Cl)ccc3c(=O)n2-c2ccccc21 (stereo unspecified)	nt	14	nt	nt	nt	nt
COc1ccc(C(=O)N/N=C/c2cc3ccccc3[nH]c2=S)cc1	14	57*	1	80	-8	-9
CC(C)c1ccc(NC(=O)c2ccc3c(c2)C(=O)N(Cc2cccnc2)C3=O)cc1	nt	8	nt	nt	nt	nt
C=CCOc1nc(-c2ccncc2)nc2ccccc12	2	52*	0	95	-15	-9

Screens: PubChem, several laboratories
